High-throughput results (PubChem BioAssay)
MT1-MMP act inh – inhibitors of human MT1-MMP activation. P50281. 360,000 compounds, 0.061% hits. HT1080 RFP-PRO-GFP cells, GFP/RFP ratio fluorescence, overnight; percent of plate control window, DMSO zero. AID 651647. GFP/RFP ratio change, % at 20 µM;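 active means GFP/RFP ratio change of at least 30% with cell ATP level not reduced by more than half and red fluorescence within 50% of control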
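Assay system: RFP-PRO-GFP reporter HT1080 cells; read-out basis: GFP/RFP fluorescence ratio; benchmarks: DMSO wells and RFP-L50D-GFP cells; doses: 20 µM single dose, 1% DMSO; schedule: overnight cell settling, then overnight compound exposure, 37 °C, 5% CO2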
SENP1 FRET inh – SENP1 (human) catalytic domain inhibition | Q9P0U3 | recombinant SENP1 catalytic domain, CyPet-SUMO1-YPet FRET cleavage | inhibition, % at 10 µM | 360,000 compounds, 0.21% hits;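 active means inhibition at least 30% at 10 µM, raw YFP signal under a set limit, fluorescence ratio 0.5 to 1.5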
Target sequence (Q9P0U3 419-644 limits assumed): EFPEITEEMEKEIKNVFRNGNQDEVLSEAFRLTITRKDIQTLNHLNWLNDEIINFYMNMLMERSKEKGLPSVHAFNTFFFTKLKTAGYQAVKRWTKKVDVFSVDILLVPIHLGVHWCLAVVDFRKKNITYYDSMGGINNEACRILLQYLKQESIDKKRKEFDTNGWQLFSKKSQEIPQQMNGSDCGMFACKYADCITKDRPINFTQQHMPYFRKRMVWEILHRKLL
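Compound: 10 µM single point, 0.5% DMSO; Test system: hSENP1 catalytic domain, recombinant; Timing: 50 min reaction at room temperature; Technique: FRET, CFP and YFP emission; Control set: no-enzyme wells low, DMSO-plus-enzyme wells high control.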
Myeloid diff 2 – promotes myeloid progenitor differentiation; ER-HoxA9 myeloid progenitors, lysozyme-GFP differentiation, flow cytometry; calls only at 10 µM; 360,000 compounds, 1% hits;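 active means normalized GFP-positive differentiation at or above the plate's own cutoff, the solvent-only control mean plus 3 SD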;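 further: cells exposed to compound for four days before flow analysis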
DAGLB inhibitor – diacylglycerol lipase beta (human) inhibition; Q8NCG7; HEK293T DAGLB membrane lysate, EnzChek fluorogenic substrate; inhibition, % at 5.17 µM; 340,000 compounds, 0.059% hits; AID 504411; in the data active means inhibition above about 34%
MIN6 prolif – inducers of beta-cell replication in MIN6 cells; MIN6 cells proliferation, ATPlite luminescence, 48 h; cells starved in 0.2% serum; 100% = growth in 10% serum; proliferation, % at 10 µM; 330,000 compounds, 0.29% hits; AID 2380;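 active means compounds whose signal lies at least 3.5 SD above the mean of all wells on their plate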
CendR NRP1 mod – alters CendR peptide binding to human NRP-1. inhibition, % at 25 µM. 360,000 compounds, 0.85% hits. O14786. FAM-RPARPAR peptide binding to NRP-1, fluorescence polarization. AID 602438;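 active means inhibition or corrected inhibition above about 18%, plus a signal ratio from 0.5 to 1.5, limit read from the data, passing the limit was not always enough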
Myeloid diff CP1 – promotes myeloid progenitor differentiation | shares compounds with Myeloid diff 2 | 2,300 compounds, 2% hits | calls only | ER-HoxA9 myeloid progenitors, GFP/Mac1 double-positive flow;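 active means share of green or green-and-red cells above 9 and 9% in run 1 or 4 and 3% in run 2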
GFP autofluor – counter-screen for myeloid differentiation promoters: compound fluorescence; 2,300 compounds, 7.4% hits; ER-HoxA9 myeloid progenitors, no estrogen, GFP autofluorescence flow cytometry; vehicle wells 0%, positive control 100%; fluorescence response, % (no concentration beside the values); shares compounds with Myeloid diff 2;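 active means over 5% cells positive for green fluorescent reporter, or over 2% positive for both it and APC stain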
Each line names hits and unclear results; the compound was inactive in the other large screens (follow-up assays come after a bar, where shown). Compounds with a hit are over-represented: about 2.4% of the library has one in this group of screens.

O=C(Nc1cccc(Br)c1)c1cc(=O)c2ccccc2o1	none
CCN(CC)S(=O)(=O)c1ccc(C(=O)NCc2ccc3c(c2)cc(C)n3C)cc1	none
CCOC(=O)/C=C1\Nc2ccccc2OC1=O	Myeloid diff 2 active | Myeloid diff CP1 inactive | GFP autofluor inactive
COC(=O)C[C@@H]1C=C[C@H](NC(=O)Nc2ccc(OC)cc2)[C@@H](CO)O1	none (no result: DAGLB inhibitor, MIN6 prolif)
CC(C)CCNC(=O)C(Cc1ccccc1)NS(=O)(=O)c1ccc2c(c1)c(=O)n(C)c(=O)n2C (stereo unspecified)	Myeloid diff 2 active | Myeloid diff CP1 inactive | GFP autofluor inactive
COc1cc(-c2c(CCO)sc3ccccc23)cc(OC)c1OC	Myeloid diff 2 active (no result: DAGLB inhibitor, MIN6 prolif) | Myeloid diff CP1 inactive | GFP autofluor inactive
COC(=O)c1c(NC(=O)C(=O)N2CCCC2)sc2c1CC(C)(C)OC2	none
CCCCc1ccc(NS(=O)(=O)c2cccs2)cc1	none
CCCCn1c(N)c(N(CC(C)C)C(=O)c2cccc(S(=O)(=O)N(CC)c3ccccc3)c2)c(=O)[nH]c1=O	none (no result: MIN6 prolif)
CCOP(=O)(OCC)/C(C#N)=C/c1ccc([N+](=O)[O-])cc1	none | Myeloid diff CP1 inactive | GFP autofluor inactive
CC1=C(C(=O)O)N2C(=O)C(NC(=O)c3nn(C)c(C)c3Cl)C2SC1 (stereo unspecified)	none | Myeloid diff CP1 inactive | GFP autofluor inactive
O=C(NC1CCCCCC1)C1CCN(S(=O)(=O)c2cccc3cccnc23)CC1	none
CCC(C)Nc1nc(OC(C(F)(F)F)C(F)(F)F)nc(OC(C(F)(F)F)C(F)(F)F)n1 (stereo unspecified)	Myeloid diff 2 active | Myeloid diff CP1 inactive | GFP autofluor inactive
CC(C)C[C@@H](CSc1ccc(Br)cc1)N1CCN(C)CCC1=O	none
Cc1cccc(N2CCN(C(=S)NCCc3ccccc3)CC2)c1C	Myeloid diff 2 active | Myeloid diff CP1 inactive | GFP autofluor inactive
CCOc1ccc(C(=O)C[n+]2cccc3cc(C)ccc32)cc1	Myeloid diff 2 active | Myeloid diff CP1 inactive | GFP autofluor 54.0
CCOC(=O)Cn1nnc(-c2cccc(OC)c2)n1	none | Myeloid diff CP1 inactive | GFP autofluor inactive
CCN(CC)c1ccc(C2NC(=O)NC(C)=C2C(=O)Nc2ccccc2)cc1 (stereo unspecified)	Myeloid diff 2 active | Myeloid diff CP1 inactive | GFP autofluor 7.5
CCOC(=O)C(NC(C)=O)C(=O)Nc1ccc(C(C)(C)C)cc1 (stereo unspecified)	none
O=C(CNS(=O)(=O)c1ccccc1)Nc1cccc([N+](=O)[O-])c1	Myeloid diff 2 active | Myeloid diff CP1 inactive | GFP autofluor inactive
CCC(C)c1ccccc1N1CC(C(=O)N2CCN(S(=O)(=O)c3cccc([N+](=O)[O-])c3)CC2)CC1=O (stereo unspecified)	none
CCCCc1nc2sc3c(SCC(=O)NCc4ccco4)ncnc3c2c2c1CCC2	none
COc1ccc(OC)c(C2C3CN(C(C)C)CC=C3C(C#N)=C(N)C2(C#N)C#N)c1 (stereo unspecified)	none
COc1ccc(-n2nc(C(=O)NCC(=O)N3CCN(c4cccc(Cl)c4)CC3)c3ccccc3c2=O)c(OC)c1	none | Myeloid diff CP1 inactive | GFP autofluor inactive
O=C(NCc1cccs1)c1ccc(CS(=O)(=O)c2ccc(Cl)cc2)o1	Myeloid diff 2 active | Myeloid diff CP1 inactive | GFP autofluor inactive
Cc1[nH]c(=O)nc(NN=Cc2ccc(Cl)cc2)c1C(=O)Nc1ccc(Cl)cc1	none (no result: MIN6 prolif)
O=C(CCN1CCN(c2ccccc2)CC1)Nc1ccccc1F	none | Myeloid diff CP1 inactive | GFP autofluor inactive
O=C(Nc1ccc(S(=O)(=O)N2CCN(c3ccccc3)CC2)cc1)c1cccs1	none
Cn1cc(S(=O)(=O)CC(=O)Nc2ccc3c(c2)OCCO3)c2ccccc21	none
O=C(O)CCNS(=O)(=O)c1ccc(Oc2ccccc2)cc1	none | Myeloid diff CP1 inactive | GFP autofluor inactive
COC(=O)c1ccccc1N1C(=O)C2C(C1=O)C1C=CC2C12CC2 (stereo unspecified)	Myeloid diff 2 active | Myeloid diff CP1 inactive | GFP autofluor 94
COc1ccc(C(CNC(=O)COc2ccccc2C#N)N2CCOCC2)cc1 (stereo unspecified)	Myeloid diff 2 active | Myeloid diff CP1 inactive | GFP autofluor inactive
